KCNK3 block: human KCNK3 channel inhibition, primary screen; B-score at 10 µM; AID 602410; actives 0.84% (n = 340,000); CHO-KCNK3 thallium flux, FluxOR fluorescence; stronger effect = lower value; O14649;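 active = B-score under library mean minus 4 SD, starting fluorescence ratio at most library mean plus 5 SD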;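 also: more negative B-score means stronger inhibition of thallium flux through KCNK3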
Target sequence (O14649 whole entry, looked up): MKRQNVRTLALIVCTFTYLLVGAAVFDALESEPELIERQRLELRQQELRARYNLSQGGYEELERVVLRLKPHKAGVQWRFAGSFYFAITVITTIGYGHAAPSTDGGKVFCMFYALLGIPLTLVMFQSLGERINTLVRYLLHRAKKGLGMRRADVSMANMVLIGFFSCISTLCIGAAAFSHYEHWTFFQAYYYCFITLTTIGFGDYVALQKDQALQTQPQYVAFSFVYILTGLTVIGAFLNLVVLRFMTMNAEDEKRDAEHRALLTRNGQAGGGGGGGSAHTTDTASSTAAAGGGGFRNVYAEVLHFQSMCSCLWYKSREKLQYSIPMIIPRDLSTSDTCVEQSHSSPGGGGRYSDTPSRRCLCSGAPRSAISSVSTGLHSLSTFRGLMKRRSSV
Kir21 inh: inhibitors of mouse Kir2.1 inward-rectifier potassium channel; P35561; HEK293-Kir2.1, FluxOR thallium flux fluorescence; stronger effect = lower value; B-score at 10 µM; actives 0.85% (n = 310,000);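 active = fluorescence ratio B-score at or below minus 3 SD of library scores, with starting-brightness B-score within 2 SD, cut at about -4.2 in these data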;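 also: channel flux triggered by added potassium and thallium sulfate stimulus; B-score of peak minus minimum fluorescence over baseline after thallium stimulus; more negative B-score means stronger Kir2.1 block with less thallium influx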
KCNQ1 act: human KCNQ1 channel potentiation or activation | CHO-K1 KCNQ1, thallium flux FluxOR fluorescence; stronger effect = higher value | P51787 | AID 2648 | B-score at 10 µM | actives 0.35% (n = 310,000);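 active = fluorescence ratio B-score, a plate-corrected score, at least three library SD, with initial intensity B-score within 5 SD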
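Assay system: CHO-K1 cells stably expressing KCNQ1. Medium: assay buffer for compound exposure, DMSO matched across wells. Timing: 37 °C overnight plating, 90-min dark dye load, 20-min compound pretreatment. Signal: kinetic FluxOR fluorescence, 10 s baseline plus 110 s post-stimulus.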
hERG rescue: shields human hERG channel from block by proarrhythmic agents | actives 0.51% (n = 310,000) | AID 1511 | CHO-hERG, FluxOR thallium flux, dofetilide IC70 present | Q12809 | activation (rescue from dofetilide block), less the hit threshold, % at 10 µM;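 active = activation above the mean of controls blocked by dofetilide plus 5 SD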;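 also: thallium influx through hERG after potassium depolarization seen as dye fluorescence rise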
KCNK9 block: blocks the human KCNK9 two-pore domain potassium channel | Q9NPC2 | HEK293 KCNK9, FluxOR thallium flux fluorescence; stronger effect = lower value | B-score at 10 µM | actives 1.2% (n = 310,000) | AID 488922;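 active = ratio B-score over 3 SD below the library mean, with starting fluorescence within 5 SD of its mean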;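 also: negative B-score means less thallium flux so channel inhibition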
Target sequence (Q9NPC2 whole entry, looked up, the tested form may be a part): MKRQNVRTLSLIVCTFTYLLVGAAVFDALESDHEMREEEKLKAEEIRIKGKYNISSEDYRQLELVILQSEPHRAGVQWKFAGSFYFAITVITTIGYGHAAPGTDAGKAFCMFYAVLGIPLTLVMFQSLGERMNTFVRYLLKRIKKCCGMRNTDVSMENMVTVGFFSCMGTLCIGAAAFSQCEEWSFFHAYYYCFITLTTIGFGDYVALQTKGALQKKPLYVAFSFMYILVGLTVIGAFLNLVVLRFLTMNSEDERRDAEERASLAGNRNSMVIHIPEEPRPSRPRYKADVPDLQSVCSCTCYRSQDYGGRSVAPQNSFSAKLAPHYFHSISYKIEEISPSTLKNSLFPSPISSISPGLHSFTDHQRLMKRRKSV
KCNQ1 block: blocks the human KCNQ1 potassium channel; P51787; CHO-K1 KCNQ1, FluxOR thallium flux fluorescence; stronger effect = higher value; B-score at 10 µM; actives 1.3% (n = 310,000); AID 2642;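 active = compounds whose thallium flux B-score, printed positive for inhibition, exceeds three library SD while starting fluorescence stays within three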;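 also: channel opened by potassium depolarization with thallium stimulus after 20 min compound exposure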
KCNK9 inh conf: human KCNK9 inhibitor confirmation; AID 492992; inhibition, % at 10 µM; HEK293 KCNK9 cells, FluxOR thallium flux fluorescence; actives 43% (n = 4,900); shares compounds with KCNK9 block;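 active = thallium signal inhibited by more than 5 SD of the compound-free buffer control wells, on both duplicate plates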
Kir2-1 spec: mouse Kir2.1 off-target activity of KCNK9 modulators | shares compounds with KCNK9 block | actives 4% (n = 4,900) | Kir2.1 cells, FluxOR thallium flux fluorescence | inhibition, % at 10 µM;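 active = thallium signal drop more than 5 SD beyond the mean of the no-compound control wells, seen in both duplicate plates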;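 also: signal is fluorescence rise after thallium addition divided by baseline fluorescence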
KCNK9 uninduced: second counter-screen for KCNK9 modulators: effect in non-induced cells; shares compounds with KCNK9 block; non-induced KCNK9-HEK293, FluxOR thallium flux; AID 492997; inhibition, % at 10 µM; actives 40% (n = 4,900);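 active = thallium signal drop beyond 5 SD of the untreated control mean, on both duplicate plates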
Of the large screens only hits and unclear results are named; the others gave an inactive call (follow-up assays come after a bar, where shown). The list is not random: actives were taken first. Their share in the collection is about 3.7%.

CCC(OC(=O)c1cc2sccc2n1C)C(=O)NCc1ccco1 (stereo not given)	none
O=C(Cn1cc2c(n1)CCCC2)Nc1cc(-c2cccc(Cl)c2)no1	KCNK9 block -15.4 | KCNK9 inh conf 59.5% | Kir2-1 spec inactive | KCNK9 uninduced inactive
COc1ccc(-c2csc(NC(C)c3nc4cc(Cl)c(Cl)cc4n3CCOCCO)n2)cc1 (stereo not given)	KCNK9 block -8.6 | KCNK9 inh conf 32% | Kir2-1 spec inactive | KCNK9 uninduced 40%
Cc1ccc(C)c(N2CCN(CCCc3ccccc3)CC2)c1	none | KCNK9 inh conf inactive | Kir2-1 spec inactive | KCNK9 uninduced inactive
Cc1[nH][nH]c(=O)c1C(c1ccc(-c2ccc(Cl)c(Cl)c2)o1)c1c(C)[nH][nH]c1=O	KCNQ1 act 10 | KCNK9 inh conf inactive | Kir2-1 spec inactive | KCNK9 uninduced inactive
Cn1c(SCC(=O)N/N=C/c2cccs2)nc2ccccc21	none
c1coc(CN(Cc2cccs2)Cc2nnnn2C2CCCCC2)c1	none
O=C(COc1ccccc1)Nc1ccccc1N1CCN(c2ccc(F)cc2)CC1	KCNK9 block -8.6 | KCNK9 inh conf inactive | Kir2-1 spec inactive | KCNK9 uninduced 28%
CC(O)CNc1nc2sc3c(c2c(=O)n1Cc1ccco1)CCCCC3 (stereo not given)	none
N/C(=N\OC(=O)c1cccc2ccccc12)c1ccc(Br)cc1	KCNK9 block -8.3 | KCNK9 inh conf 35% | Kir2-1 spec inactive | KCNK9 uninduced 28%
O=C(OCC(=O)N1CCc2ccccc21)c1c2c(nc3ccccc13)CCCCC2	KCNK9 block -12.8 | KCNK9 inh conf 52.0% | Kir2-1 spec inactive | KCNK9 uninduced 34.5%
COC(=O)Cn1c(=O)n(CCc2ccccc2)c(=O)c2c3c(sc21)CCCC3	none | KCNK9 inh conf inactive | Kir2-1 spec inactive | KCNK9 uninduced inactive
O=C(O)c1cc(N=Cc2c(O)c3ccccc3oc2=O)ccc1O	none
O=S(=O)(c1ccc2c(c1)OCCO2)N1CCCN(S(=O)(=O)c2c(F)cccc2F)CC1	none (no result: Kir21 inh, KCNQ1 act, hERG rescue, KCNK9 block, KCNQ1 block)
COC(=O)c1sc(NC(=O)CSc2n[nH]c(N)n2)c(C(=O)OC)c1C	none
O=C(CNC(=O)c1ccc(F)cc1)N/N=C/c1cc(Br)ccc1OCc1ccccc1	none
Cc1ccc(S(=O)(=O)/N=C2/NC(=O)/C(=C/c3ccccc3)S2)cc1	none | KCNK9 inh conf inactive | Kir2-1 spec inactive | KCNK9 uninduced inactive
Cn1cccc1C1CCCN1CC(=O)Nc1ccc(C(N)=O)cc1 (stereo not given)	none (no result: Kir21 inh, KCNQ1 act, hERG rescue, KCNK9 block, KCNQ1 block)
COC(=O)c1sccc1NC(=S)N1CCC(C)CC1	none
CN(C)C(C(=O)Nc1cc(Cl)cc(Cl)c1)c1ccccc1 (stereo not given)	KCNK9 block -10.1 | KCNK9 inh conf 43.5% | Kir2-1 spec inactive | KCNK9 uninduced 29.5%
Cc1ccc(C(=O)N2CCCC(N3CCN(c4ccccc4F)CC3)C2)s1 (stereo not given)	none | KCNK9 inh conf inactive | Kir2-1 spec inactive | KCNK9 uninduced inactive
Cc1cc(C(=O)CSc2nn3c(=O)c(C(C)(C)C)nnc3s2)c(C)n1C1CC1	none | KCNK9 inh conf inactive | Kir2-1 spec inactive | KCNK9 uninduced inactive
CCOC(=O)c1c(-c2ccccc2)csc1NC(=O)CSc1nc(C)cc(C)n1	none | KCNK9 inh conf inactive | Kir2-1 spec inactive | KCNK9 uninduced inactive
COCCNC(=O)/C(C#N)=C/c1ccc(N2CCOCC2)o1	none
CCCCC(=O)N(c1ccc(C(=O)O)cc1)c1nc(-c2ccc(Cl)cc2)c(CC)s1	none | KCNK9 inh conf inactive | Kir2-1 spec inactive | KCNK9 uninduced inactive
O=C(N/N=C/c1cc([N+](=O)[O-])cc(Br)c1O)C12CC3CCC(CC(C3)C1)C2	KCNQ1 act 25 | KCNK9 inh conf inactive | Kir2-1 spec inactive | KCNK9 uninduced inactive
COc1ccc(C(=O)NC2CCc3ccccc32)cc1OC1CCN(C(C)C)CC1 (stereo not given)	none
CCN(CC)CC(O)c1ccc2ccc3ccc(O)cc3c2c1 (stereo not given)	none (no result: Kir21 inh, KCNQ1 act, hERG rescue, KCNK9 block, KCNQ1 block)
CCCOc1ccc(Cc2c(Cl)nc(SC)nc2OC)cc1	none | KCNK9 inh conf inactive | Kir2-1 spec inactive | KCNK9 uninduced inactive
CCN(CC(=O)Nc1ccccc1C(F)(F)F)C(=O)C1CC(=O)N(Cc2ccccc2)C1 (stereo not given)	none
COC(=O)c1ccc(-c2noc(CN(C)CCC3CCCCO3)n2)cc1 (stereo not given)	none | KCNK9 inh conf inactive | Kir2-1 spec inactive | KCNK9 uninduced inactive
COC(=O)c1c(C)[nH]c(C(=O)/C=C/c2ccccc2F)c1C	none
Cc1nc(NCc2ccccn2)c2c3c(sc2n1)CCCC3	none | KCNK9 inh conf inactive | Kir2-1 spec inactive | KCNK9 uninduced inactive
Cc1cc(SCC(=O)N2CCC(c3noc4ccc(F)cc34)CC2)nc2ccccc12	none | KCNK9 inh conf inactive | Kir2-1 spec inactive | KCNK9 uninduced inactive
Cc1ccc(C(=O)OC(C)C(=O)NC2CCCCC2C)cc1S(=O)(=O)N1CCCCC1 (stereo not given)	none
CCOC(=O)c1c(NC(=O)c2ccco2)sc2c1CCCCC2	none
C/C(=C\c1ccccc1)C(=O)N1CCN(c2cccc(C(F)(F)F)c2)CC1	none | KCNK9 inh conf inactive | Kir2-1 spec inactive | KCNK9 uninduced inactive
Cc1ccc(OCCNC(=O)c2ccccc2N)cc1	none
CCCCNC(=O)CNC(=S)N(Cc1ccccc1)Cc1cccs1	none
CCC[C@@H](CN[C@@H](CNC)[C@H](C)CC)NCC1CCC(C(C)(C)C)CC1 (stereo not given in full)	none
CCOc1ccccc1N1CCN(C(=O)c2ccc3nc(N)sc3c2)CC1	none (no result: Kir21 inh, KCNQ1 act, hERG rescue, KCNK9 block, KCNQ1 block)
COc1ccc(C(=O)N(Cc2nc(-c3ccc(C)cc3)no2)C2CCCCC2)cc1OC	none | KCNK9 inh conf inactive | Kir2-1 spec inactive | KCNK9 uninduced inactive
Cn1nc(-c2ccccc2)c(C(O)c2ccccc2C(F)(F)F)c1Cl (stereo not given)	none
CCN(CC)C(=O)C1CCCN(C(=O)c2oc3ccc(C)cc3c2C)C1 (stereo not given)	none
COc1ccc(N2CC(C(=O)N3CCN(c4ccccc4OC)CC3)CC2=O)cc1 (stereo not given)	none
